Experimental findings from ChEMBL document CHEMBL1137679, “Synthesis and antibacterial activity of some new 2,3-dimethoxy-3-hydroxy-2-(1-phenyl-3-aryl-4-pyrazolyl)chromanones” (2009) are described below.

What all share (assay type): functional
The test system of assay [1] is Salmonella enterica subsp. enterica serovar Typhi str. CT18. Put plainly: Antimicrobial activity against Salmonella typhi MTCC 733 after 24 hrs by agar dilution assay. To be noted: MTCC 733, 24 h.
In assay [2] the test system is Pseudomonas aeruginosa. The assay is described as follows: Antimicrobial activity against Pseudomonas aeruginosa MTCC 3541 after 24 hrs by agar dilution assay. To be noted: MTCC 3541, 24 h. A digest of the protocol:
(§1)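 Agar dilution MIC following NCCLS. Cultures streaked on soyabean casein digest agar overnight at 37 °C, suspended to 0.5 McFarland, then diluted 10-fold (1.2 × 10⁷ CFU/ml). DMSO stocks diluted and added to molten Mueller-Hinton agar, final concentrations 64 down to 0.12 by twofold steps. Plates surface-inoculated, incubated 35 °C for 24 h. MIC is lowest concentration with no visible growth.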
For orientation: In agar dilution, organisms are placed on agar that contains the substance at set levels.

For assay [3], the system named is Staphylococcus aureus. Put plainly: Antimicrobial activity against Staphylococcus aureus MTCC 3160 at 1 mg/ml after 24 hrs by agar diffusion assay. To be noted: MTCC 3160, 24 h, read-out: DIZ. In outline: (§2)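 Agar well diffusion. 24-h cultures adjusted to 0.5 McFarland (1.5 × 10⁸ CFU/ml), mixed into molten cooled Mueller-Hinton agar (pH 7.4) and poured. 6 mm wells punched, each loaded with 50 µl of 1 mg/ml DMSO solution. DMSO as negative control, antibiotics as positive controls. Plates incubated 35 °C for 24 h. Mean of three replicates.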

Assay [4] relates to Staphylococcus epidermidis. The assay is described as follows: Antimicrobial activity against Staphylococcus epidermidis MTCC 2639 at 1 mg/ml after 24 hrs by agar diffusion assay. As to conditions: for zone of inhibition at 1000 µg/mL: MTCC 2639, 24 h, read-out: DIZ. In outline: as §2
In general terms: Agar diffusion results depend on both activity and mobility in agar.

For assay [5], the system named is Bacillus pumilus. Put plainly: Antimicrobial activity against Bacillus pumilus MTCC 1456 at 1 mg/ml after 24 hrs by agar diffusion assay. As to conditions: for zone of inhibition at 1000 µg/mL: MTCC 1456, 24 h, read-out: DIZ. A digest of the protocol:
as §2

In assay [6] the test system is Salmonella enterica subsp. enterica serovar Typhi str. CT18. Put plainly: Antimicrobial activity against Salmonella typhi MTCC 733 at 1 mg/ml after 24 hrs by agar diffusion assay. As to conditions: for zone of inhibition at 1000 µg/mL: MTCC 733, 24 h, read-out: DIZ. A digest of the protocol: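 Well diffusion in MHA (pH 7.4) seeded with 24-h culture adjusted to 0.5 McFarland (1.5 × 10⁸ CFU/ml). Wells of 6 mm received 50 µl of 1 mg/ml DMSO solution; DMSO served as negative control. Incubated 35 °C, 24 h. Mean of three replicates.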

In assay [7] the test system is Pseudomonas aeruginosa. The assay is described as follows: Antimicrobial activity against Pseudomonas aeruginosa MTCC 3541 at 1 mg/ml after 24 hrs by agar diffusion assay. As to conditions: for zone of inhibition at 1000 µg/mL: MTCC 3541, 24 h, read-out: DIZ. A digest of the protocol:
as §2

For assay [8], the system named is Staphylococcus aureus. Put plainly: Antimicrobial activity against Staphylococcus aureus MTCC 3160 after 24 hrs by agar dilution assay. To be noted: MTCC 3160, 24 h. In outline:
as §1

Assay [9] has as its system Staphylococcus epidermidis. Put plainly: Antimicrobial activity against Staphylococcus epidermidis MTCC 2639 after 24 hrs by agar dilution assay. As to conditions: MTCC 2639, 24 h. In outline: as §1
Assay [10] has as its system Bacillus pumilus. The assay is described as follows: Antimicrobial activity against Bacillus pumilus MTCC 1456 after 24 hrs by agar dilution assay. To be noted: MTCC 1456, 24 h. In outline: as §1

Molecules are shown by their SMILES. Values after ≈ are worked out from the molar mass of the structure shown. Active and inactive are the calls of the source. The calls are words filed in the database; no cut-off is given here.

What is called MIC is the least concentration at which growth counts as inhibited. With `COC1(O)C(=O)c2ccccc2OC1(OC)c1cn(-c2ccccc2)nc1-c1ccc([N+](=O)[O-])cc1` (centres undefined), the MIC in assay [1] was determined as 8 µg/mL (≈ 16.4 µM); in the assay with Pseudomonas aeruginosa [2], 16 µg/mL (≈ 32.8 µM); against Staphylococcus aureus [8] it was 2 µg/mL (≈ 4.1 µM); in assay [9], 8 µg/mL (≈ 16.4 µM); against Bacillus pumilus [10], 32 µg/mL (≈ 65.6 µM). Also, the zone of inhibition at 1000 µg/mL was 26 mm in the assay on Staphylococcus aureus [3]; 18.5 mm in assay [4]; 15.8 mm in the assay with Bacillus pumilus [5]; 20.6 mm in [6]; 16.6 mm in the assay on Pseudomonas aeruginosa [7].
As to `COC1(O)C(=O)c2ccccc2OC1(OC)c1cn(-c2ccccc2)nc1-c1ccc(C)cc1` (centres undefined), the MIC in assay [1] is above 64 µg/mL; in the assay with Pseudomonas aeruginosa [2], above 64 µg/mL; with Staphylococcus aureus [8] it was 32 µg/mL (≈ 70.1 µM); in [9], 64 µg/mL (≈ 140 µM); against Bacillus pumilus [10], above 64 µg/mL. Further, the zone of inhibition at 1000 µg/mL in the assay with Staphylococcus aureus [3] turned out to be 16.1 mm; in [4], 12.6 mm. In addition, the “diameter of the inhibition zone (DIZ)” value (in the assay on Bacillus pumilus [5]; in assay [6]; in the assay on Pseudomonas aeruginosa [7]) was “inactive” each time.
As for `CC(=O)NC[C@H]1CN(c2ccc(N3CCOCC3)c(F)c2)C(=O)O1` [LINEZOLID], the MIC in assay [1] is 8 µg/mL (≈ 23.7 µM); against Pseudomonas aeruginosa [2] it was below 16 µg/mL; in assay [9], below 16 µg/mL; against Bacillus pumilus [10] it was 4 µg/mL (≈ 11.9 µM).
`COC1(O)C(=O)c2ccccc2OC1(OC)c1cn(-c2ccccc2)nc1-c1ccc(F)cc1` (centres undefined): the MIC in assay [1] stood at 8 µg/mL (≈ 17.4 µM); against Pseudomonas aeruginosa [2], 8 µg/mL (≈ 17.4 µM); with Staphylococcus aureus [8] it was 4 µg/mL (≈ 8.69 µM); in assay [9], 64 µg/mL (≈ 139 µM); in the assay on Bacillus pumilus [10] it was 64 µg/mL (≈ 139 µM). Also, the zone of inhibition at 1000 µg/mL in the assay on Staphylococcus aureus [3] came to 23 mm; in [4] it was 12.1 mm; in the assay with Bacillus pumilus [5] it was 10.1 mm; in assay [6], 18.2 mm; in the assay with Pseudomonas aeruginosa [7], 22.2 mm.
As to `CO/N=C(\C(=O)N[C@@H]1C(=O)N2C(C(=O)OC(C)OC(C)=O)=C(COC(N)=O)CS[C@H]12)c1ccco1` (some centres undefined) [CEFUROXIME AXETIL], the MIC in assay [1] was 8 µg/mL (≈ 15.7 µM); against Pseudomonas aeruginosa [2], above 16 µg/mL; with Staphylococcus aureus [8], 8 µg/mL (≈ 15.7 µM); in [9] it was 8 µg/mL (≈ 15.7 µM); in the assay with Bacillus pumilus [10], above 16 µg/mL.
Regarding `N[C@@H](C(=O)N[C@@H]1C(=O)N2C(C(=O)O)=C(Cl)CS[C@H]12)c1ccccc1` [CEFACLOR ANHYDROUS], the MIC was 8 µg/mL (≈ 21.8 µM) in assay [1]; below 16 µg/mL against Pseudomonas aeruginosa [2]; 2 µg/mL (≈ 5.44 µM) in the assay with Staphylococcus aureus [8]; 2 µg/mL (≈ 5.44 µM) in assay [9]; 8 µg/mL (≈ 21.8 µM) in the assay on Bacillus pumilus [10].
For `COC1(O)C(=O)c2ccccc2OC1(OC)c1cn(-c2ccccc2)nc1-c1ccc(Br)cc1` (centres undefined), the MIC in [1] was above 64 µg/mL; in the assay on Pseudomonas aeruginosa [2], above 64 µg/mL; against Staphylococcus aureus [8], 64 µg/mL (≈ 123 µM); in assay [9], above 64 µg/mL; with Bacillus pumilus [10], above 64 µg/mL. Further, the zone of inhibition at 1000 µg/mL in the assay with Staphylococcus aureus [3] came out at 10.3 mm. Further, the “diameter of the inhibition zone (DIZ)” value (in [4]; with Bacillus pumilus [5]; in assay [6]; in the assay on Pseudomonas aeruginosa [7]) was “inactive” each time.
Turning to `COc1ccc(-c2nn(-c3ccccc3)cc2C2(OC)Oc3ccccc3C(=O)C2(O)OC)cc1` (centres undefined), the MIC in assay [1] is above 64 µg/mL; against Pseudomonas aeruginosa [2], above 64 µg/mL; in the assay on Staphylococcus aureus [8], 16 µg/mL (≈ 33.9 µM); in [9], above 64 µg/mL; in the assay on Bacillus pumilus [10] it was above 64 µg/mL. For the same compound, the zone of inhibition at 1000 µg/mL with Staphylococcus aureus [3] was determined as 18 mm. Besides, the “diameter of the inhibition zone (DIZ)” value (in assay [4]; with Bacillus pumilus [5]; in assay [6]; in the assay with Pseudomonas aeruginosa [7]) was “inactive” throughout.
As for `COC1(O)C(=O)c2ccccc2OC1(OC)c1cn(-c2ccccc2)nc1-c1ccc(Cl)cc1` (centres undefined), the MIC is above 64 µg/mL in assay [1]; 32 µg/mL (≈ 67.1 µM) with Pseudomonas aeruginosa [2]; 8 µg/mL (≈ 16.8 µM) against Staphylococcus aureus [8]; 16 µg/mL (≈ 33.5 µM) in assay [9]; above 64 µg/mL with Bacillus pumilus [10]. The zone of inhibition at 1000 µg/mL with Staphylococcus aureus [3] turned out to be 20.4 mm; in [4] it was 16.7 mm; in the assay with Pseudomonas aeruginosa [7] it was 14.7 mm. Moreover, the “diameter of the inhibition zone (DIZ)” value (with Bacillus pumilus [5]; in assay [6]) was “inactive” in each case.
With `COC1(O)C(=O)c2ccccc2OC1(OC)c1cn(-c2ccccc2)nc1-c1ccccc1` (centres undefined), the MIC in assay [1] was above 64 µg/mL; in the assay with Pseudomonas aeruginosa [2], above 64 µg/mL; with Staphylococcus aureus [8], 16 µg/mL (≈ 36.2 µM); in assay [9], above 64 µg/mL; in the assay on Bacillus pumilus [10], above 64 µg/mL. The zone of inhibition at 1000 µg/mL in the assay on Staphylococcus aureus [3] stood at 18.1 mm. Also, the “diameter of the inhibition zone (DIZ)” value (in assay [4]; with Bacillus pumilus [5]; in [6]; in the assay with Pseudomonas aeruginosa [7]) was “inactive” each time.
